ChEMBL document CHEMBL1125548, “Synthesis and pharmacological studies of N-substituted 6-[(2-aminoethyl)amino]-1,3-dimethyl-2,4(1H,3H)-pyrimidinediones, novel class III antiarrhythmic agents” (1992)

Legend:
[1] = system: Canis familiaris; assay: The percentage change of the duration of action potential at 75% repolarization was measured before and after the administration at 1.0 ug/mL; assay type: functional, Canis lupus familiaris
In short: (§1)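 Canine right-ventricular Purkinje fibers (mongrel dogs 7–11 kg, thiopental-anesthetized) superfused with Tyrode's (pH 7.5, 36 °C, gassed 95% O2/5% CO2). Compounds diluted from 1 mM water stock and added cumulatively. Readings taken 20 min after solution exchange. Result given as percent change in action potential duration.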

[2] = system: Canis familiaris; assay: Concentration required for 50% inhibition of tachycardia induced by isoproterenol (0.5ug/mL, iv) in anesthetized dog; assay type: functional; settings: Canis lupus familiaris, read-out: ID50 (the source's name)
[3] = system: Canis familiaris; assay: The percentage change of the duration of action potential at 75% repolarization was measured before and after the administration at 3.0 ug/mL; assay type: functional, Canis lupus familiaris; in short: as §1
[4] = system: Canis familiaris; assay: Percentage change of the duration of action potential at 75% repolarization was measured before and after the administration at 10.0 ug/mL; assay type: functional, Canis lupus familiaris; in short: as §1
[5] = system: Canis familiaris; assay: The prolongation effect of the atrial and ventricular effective refractory period was measured before and after the administration at 0.3 mg/kg; assay type: functional, Canis lupus familiaris, Cardiac atrium
In short: (§2)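 In vivo, mongrel dogs of either sex (7–13 kg), anesthetized with pentobarbital sodium 30 mg/kg iv. Left femoral artery cannulated for arterial pressure, femoral vein for drug dosing. Effective refractory period measured before and after administration.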

[6] = system: Canis familiaris; assay: The prolongation effect of the atrial and ventricular effective refractory period was measured before and after the administration at 0.1 mg/kg; assay type: functional, Canis lupus familiaris, Cardiac atrium; settings: dose 1.0 mg/kg; in the assay text read “1.0 mg/kg” for “0.1 mg/kg”; in short: as §2
[7] = system: Canis familiaris; assay: The prolongation effect of the atrial and ventricular effective refractory period was measured before and after the administration at 3 mg/kg; assay type: functional, Canis lupus familiaris, Cardiac atrium; in short: as §2
[8] = system: Canis familiaris; assay: The prolongation effect of the atrial and ventricular effective refractory period was measured before and after the administration at 1 mg/kg; assay type: functional, Canis lupus familiaris, Cardiac atrium; in short: as §2
[9] = system: Canis familiaris; assay: The prolongation effect of the atrial and ventricular effective refractory period was measured before and after the administration at 0.3 mg/kg
[10] = species on record: Canis familiaris; assay: Action potential duration at 50% repolarization at 3(ug/mL) concentration; assay type: functional, Canis lupus familiaris
In short: (§3)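 Purkinje fibers from right ventricle of mongrel dogs (7–11 kg, thiopental sodium 30 mg/kg iv), superfused in organ bath with Tyrode's solution (pH 7.5, 95% O2/5% CO2) at 36 °C. Compounds from 1 mM aqueous stock diluted in Tyrode's, given cumulatively. Data taken 20 min after each solution change. Means ± SD of seven experiments.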

[11] = species on record: Canis familiaris; assay: Resting membrane potential at 0 (ug/mL) concentration; assay type: functional; settings: Canis lupus familiaris; in short: as §3
[12] = species on record: Canis familiaris; assay: Action potential duration at 90% repolarization at 1(ug/mL) concentration; assay type: functional, Canis lupus familiaris; in short: as §3
[13] = species on record: Canis familiaris; assay: Maximum upstroke velocity of the compound at 1 (ug/mL) concentration; assay type: functional, Canis lupus familiaris; in short: as §3
[14] = species on record: Canis familiaris; assay: Action potential duration at 50% repolarization at 0.1(ug/mL) concentration; assay type: functional, Canis lupus familiaris; in short: as §3
[15] = species on record: Canis familiaris; assay: Maximum upstroke velocity of the compound at 3 (ug/mL) concentration; assay type: functional, Canis lupus familiaris; in short: as §3
[16] = species on record: Canis familiaris; assay: Action potential duration at 50% repolarization at 10(ug/mL) concentration; assay type: functional, Canis lupus familiaris; in short: as §3
[17] = species on record: Canis familiaris; assay: Maximum upstroke velocity of the compound at 10 (ug/mL) concentration; assay type: functional, Canis lupus familiaris; in short: as §3
[18] = species on record: Canis familiaris; assay: Action potential duration at 75% repolarization at 1(ug/mL) concentration; assay type: functional, Canis lupus familiaris; in short: as §3
[19] = species on record: Canis familiaris; assay: Action potential duration at 50% repolarization at 1(ug/mL) concentration; assay type: functional, Canis lupus familiaris; in short: as §3
[20] = species on record: Canis familiaris; assay: Resting membrane potential at 1 (ug/mL) concentration; assay type: functional; settings: Canis lupus familiaris; in short: as §3
[21] = species on record: Canis familiaris; assay: Action potential duration at 90% repolarization at 0.1(ug/mL) concentration; assay type: functional, Canis lupus familiaris; in short: as §3
[22] = species on record: Canis familiaris; assay: Resting membrane potential at 0.1 (ug/mL) concentration; assay type: functional; settings: Canis lupus familiaris; in short: as §3
[23] = species on record: Canis familiaris; assay: Action potential duration at 75% repolarization at 3(ug/mL) concentration; assay type: functional, Canis lupus familiaris; in short: as §3
[24] = species on record: Canis familiaris; assay: Action potential duration at 90% repolarization at 0(ug/mL) concentration; assay type: functional, Canis lupus familiaris; in short: as §3
[25] = species on record: Canis familiaris; assay: Action potential amplitude at 0.3(ug/mL) concentration; assay type: functional, Canis lupus familiaris; in short: as §3
[26] = species on record: Canis familiaris; assay: Action potential amplitude at 10(ug/mL) concentration; assay type: functional, Canis lupus familiaris; in short: as §3
[27] = species on record: Canis familiaris; assay: Action potential amplitude at 1(ug/mL) concentration; assay type: functional, Canis lupus familiaris; in short: as §3
[28] = species on record: Canis familiaris; assay: Action potential amplitude at 3(ug/mL) concentration; assay type: functional, Canis lupus familiaris; in short: as §3
[29] = species on record: Canis familiaris; assay: Action potential amplitude at 0.1(ug/mL) concentration; assay type: functional, Canis lupus familiaris; in short: as §3
[30] = species on record: Canis familiaris; assay: Action potential amplitude at 0 (ug/mL) concentration; assay type: functional, Canis lupus familiaris; in short: as §3
[31] = species on record: Canis familiaris; assay: Action potential duration at 90% repolarization at 3(ug/mL) concentration; assay type: functional, Canis lupus familiaris; in short: as §3
[32] = species on record: Canis familiaris; assay: Maximum upstroke velocity of the compound at 0.3 (ug/mL) concentration; assay type: functional, Canis lupus familiaris; in short: as §3
[33] = species on record: Canis familiaris; assay: Action potential duration at 90% repolarization at 10(ug/mL) concentration; assay type: functional, Canis lupus familiaris; in short: as §3
[34] = species on record: Canis familiaris; assay: Resting membrane potential at 10 (ug/mL) concentration; assay type: functional; settings: Canis lupus familiaris; in short: as §3
[35] = species on record: Canis familiaris; assay: Resting membrane potential at 0.3 (ug/mL) concentration; assay type: functional; settings: Canis lupus familiaris; in short: as §3
[36] = species on record: Canis familiaris; assay: Action potential duration at 90% repolarization at 0.3(ug/mL) concentration; assay type: functional, Canis lupus familiaris; in short: as §3
[37] = species on record: Canis familiaris; assay: Action potential duration at 75% repolarization at 10(ug/mL) concentration; assay type: functional, Canis lupus familiaris; in short: as §3
[38] = species on record: Canis familiaris; assay: Action potential duration at 75% repolarization at 0.1(ug/mL) concentration; assay type: functional, Canis lupus familiaris; in short: as §3
[39] = species on record: Canis familiaris; assay: Maximum upstroke velocity of the compound at 0.1 (ug/mL) concentration; assay type: functional, Canis lupus familiaris; in short: as §3
[40] = species on record: Canis familiaris; assay: Maximum upstroke velocity of the compound at 0 (ug/mL) concentration; assay type: functional, Canis lupus familiaris; in short: as §3
[41] = species on record: Canis familiaris; assay: Action potential duration at 50% repolarization at 0 ug/mL concentration; assay type: functional, Canis lupus familiaris; in short: as §3
[42] = species on record: Canis familiaris; assay: Action potential duration at 50% repolarization at 0.3(ug/mL) concentration; assay type: functional, Canis lupus familiaris; in short: as §3
[43] = species on record: Canis familiaris; assay: Action potential duration at 75% repolarization at 0.3(ug/mL) concentration; assay type: functional, Canis lupus familiaris; in short: as §3
[44] = species on record: Canis familiaris; assay: Resting membrane potential at 3(ug/mL) concentration; assay type: functional; settings: Canis lupus familiaris; in short: as §3
[45] = species on record: Canis familiaris; assay: Action potential duration at 75% repolarization at 0(ug/mL) concentration; assay type: functional, Canis lupus familiaris; in short: as §3

CN(CCN(C)c1cc(=O)n(C)c(=O)n1C)CC(O)COc1ccccc1 (stereo not given)
APD75 [1]: 2.9%
ED50 [2]: 1 mg/kg
APD75 [3]: 8%

Cl.Cn1c(N2CCN(CCOc3ccc([N+](=O)[O-])cc3)CC2)cc(=O)n(C)c1=O
APD75 [4]: 43%
APD75 [1]: 8%
APD75 [3]: 22%

CC(C)NCC(O)c1ccc(NS(C)(=O)=O)cc1 (stereo not given) [SOTALOL]
APD75 [4]: 11.2%
APD75 [1]: 0.7%
APD75 [3]: 8%

Cl.Cn1c(N2CCN(CCCOc3ccc(Cl)cc3)CC2)cc(=O)n(C)c1=O
ERP [5]: 6.3%
ERP [6]: 13%
ERP [7]: 24.3%
APD75 [1]: 14%
APD75 [3]: 25%

Cn1c(NCCNCC(O)COc2ccccc2F)cc(=O)n(C)c1=O (stereo not given)
APD75 [4]: 15.6%
APD75 [1]: 4.1%
ED50 [2]: 0.003 mg/kg
APD75 [3]: 8.3%

CCN(CC)CCNC(=O)c1ccc(NS(C)(=O)=O)cc1 [SEMATILIDE]
APD75 [1]: 19%
APD75 [3]: 29%

Cn1c(N2CCN(Cc3ccc([N+](=O)[O-])cc3)CC2)cc(=O)n(C)c1=O.O=C(O)C(=O)O
ERP [5]: 0%
APD75 [4]: 11%
ERP [7]: 7%
APD75 [1]: 3%
ERP [8]: 0%
APD75 [3]: 7%

CS(=O)(=O)O.Cn1c(N2CCN(CCCOc3ccccc3)CC2)cc(=O)n(C)c1=O
APD75 [1]: 7%
ED50 [2]: > 5 mg/kg
APD75 [3]: 22%

CSc1ccccc1OCCCN1CCN(c2cc(=O)n(C)c(=O)n2C)CC1.Cl
APD75 [4]: 0%
APD75 [1]: 0%
APD75 [3]: 0%

Cn1c(N2CCN(CCCc3ccc([N+](=O)[O-])cc3)CC2)cc(=O)n(C)c1=O.O=C(O)C(=O)O
ERP [9]: 14.3%
APD75 [4]: 31%
APD75 [1]: 17%
APD75 [3]: 22%

Cl.Cn1c(N2CCN(CCCOc3ccc(F)cc3)CC2)cc(=O)n(C)c1=O
ERP [5]: 5.9%
ERP [6]: 5.9%
ERP [7]: 11.8%
APD75 [1]: 9%
APD75 [3]: 13%

Cl.Cl.Cn1c(N2CCN(CC(O)COc3ccccc3)CC2)cc(=O)n(C)c1=O (stereo not given)
APD75 [1]: 3.5%
ED50 [2]: > 5 mg/kg
APD75 [3]: 13.7%

Cn1c(NCCNCCCc2ccc([N+](=O)[O-])cc2)cc(=O)n(C)c1=O.O=C(O)C(=O)O
APD75 [4]: 16%
APD75 [1]: 9%
APD75 [3]: 12%

Cl.Cn1c(NCCN(CCO)CCCc2ccc([N+](=O)[O-])cc2)cc(=O)n(C)c1=O
APD50 [10]: 369 ms
RMP [11]: -88 mV
APD90 [12]: 471 ms
Max dV/dt [13]: 344 V s-1
APD50 [14]: 293 ms
Max dV/dt [15]: 341 V s-1
APD50 [16]: 386 ms
Max dV/dt [17]: 339 V s-1
APD75 [18]: 428 ms
APD50 [19]: 349 ms
RMP [20]: -87 mV
APD90 [21]: 371 ms
RMP [22]: -85 mV
APD75 [23]: 485 ms
APD90 [24]: 344 ms
APA [25]: 102 mV
APA [26]: 107 mV
APA [27]: 103 mV
APA [28]: 104 mV
APA [29]: 101 mV
APA [30]: 104 mV
APD90 [31]: 533 ms
Max dV/dt [32]: 348 V s-1
APD90 [33]: 584 ms
RMP [34]: -90 mV
RMP [35]: -87 mV
APD90 [36]: 409 ms
APD75 [37]: 529 ms
APD75 [1]: 22%
APD75 [38]: 340 ms
Max dV/dt [39]: 351 V s-1
Max dV/dt [40]: 356 V s-1
APD50 [41]: 266 ms
APD50 [42]: 315 ms
APD75 [43]: 372 ms
RMP [44]: -87 mV
APD75 [3]: 38%
APD75 [45]: 313 ms
